Results: ChEMBL document CHEMBL1141840, “Antifungal metabolites from the marine sponge Pachastrissa sp.: new bengamide and bengazole derivatives” (1999)
Converted amounts (≈) assume the structure as drawn. The source made the active and inactive calls. The calls are words filed in the database; no cut-off is given here.

Legend:
Saccharomyces cerevisiae = assay: Antimicrobial activity against Saccharomyces cerevisiae ATCC 28383 after 24 hrs by liquid-phase turbidimetric system; format: functional, organism-based
Procedure, shortened: (§1)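 Fungal growth followed in liquid culture by turbidimetry, read automatically every 30 min over 24 h, with compounds tested at various concentrations.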

Candida albicans = assay: Antifungal activity against Candida albicans CIP 118079 after 24 hrs by liquid-phase turbidimetric system; format: functional; conditions: for MIC: CIP 118079, 24 h; procedure, shortened: as §1

SMILES	Activity (Saccharomyces cerevisiae)	Activity (Candida albicans)	MIC (Candida albicans)
C[C@H](O)[C@@H](O)[C@@H](O)C[C@@H](O)c1coc(Cc2cnco2)n1	inactive	inactive	–
CC(C)CCCCCCCCCCCCC(=O)O[C@@H](C)[C@@H](O)[C@@H](O)C[C@@H](O)c1coc(Cc2cnco2)n1	inactive	–	0.8 µg/mL (≈ 1.49 µM)
CCCCCCCCCCCCCCCC(=O)O[C@@H](C)[C@@H](O)[C@@H](O)C[C@@H](O)c1coc(Cc2cnco2)n1	inactive	–	0.8 µg/mL (≈ 1.49 µM)
CCCCCCCCCCCCCC(=O)O[C@H](C[C@H](O)[C@H](O)[C@H](C)O)c1coc(Cc2cnco2)n1	inactive	–	0.8 µg/mL (≈ 1.57 µM)
CCCCCCCCCCCCCCCC(=O)O[C@H](C[C@H](O)[C@H](O)[C@H](C)O)c1coc(Cc2cnco2)n1	inactive	–	0.8 µg/mL (≈ 1.49 µM)
CCCCCCCCCCCCCCC(=O)O[C@@H](C)[C@@H](O)[C@@H](O)C[C@@H](O)c1coc(Cc2cnco2)n1	inactive	–	0.8 µg/mL (≈ 1.53 µM)
CO[C@@H](C(=O)N[C@H]1CC[C@H](OC(=O)CCCCCCCCCCCC(C)C)CNC1=O)[C@H](O)[C@@H](O)[C@H](O)/C=C/C(C)C	inactive	inactive	–
CCCCCCCCCCCCCC(=O)O[C@H]1CC[C@H](NC(=O)[C@H](OC)[C@H](O)[C@@H](O)[C@H](O)/C=C/C(C)C)C(=O)NC1	inactive	inactive	–
CC(C)CCCCCCCCCCCCC(=O)O[C@H](C[C@H](O)[C@H](O)[C@H](C)O)c1coc(Cc2cnco2)n1	inactive	–	0.8 µg/mL (≈ 1.49 µM)
CO[C@@H](C(=O)N[C@H]1CCCCNC1=O)[C@H](O)[C@@H](O)[C@H](O)/C=C/C(C)C	inactive	inactive	–
CCCCCCCCCCCCCC(=O)O[C@@H](C)[C@@H](O)[C@@H](O)C[C@@H](O)c1coc(Cc2cnco2)n1	inactive	–	0.8 µg/mL (≈ 1.57 µM)
CC(C)CCCCCCCCCCCC(=O)O[C@H](C[C@H](O)[C@H](O)[C@H](C)O)c1coc(Cc2cnco2)n1	inactive	–	0.8 µg/mL (≈ 1.53 µM)
CCCCCCCCCCCCCCC(=O)O[C@H](C[C@H](O)[C@H](O)[C@H](C)O)c1coc(Cc2cnco2)n1	inactive	–	0.8 µg/mL (≈ 1.53 µM)
CC(C)CCCCCCCCCCCC(=O)O[C@@H](C)[C@@H](O)[C@@H](O)C[C@@H](O)c1coc(Cc2cnco2)n1	inactive	–	0.8 µg/mL (≈ 1.53 µM)
CCCCCCCCCCCCCC(=O)O[C@H]1CC[C@H](NC(=O)[C@H](OC)[C@H](O)[C@@H](O)[C@H](O)/C=C/C(C)C)C(=O)N(C)C1	inactive	inactive	–
